Reference: ChEMBL document CHEMBL4118190, “An SAR study of hydroxy-trifluoromethylpyrazolines as inhibitors of Orai1-mediated store operated Ca2+ entry in MDA-MB-231 breast cancer cells using a convenient Fluorescence Imaging Plate Reader assay” (Bioorg Med Chem, 2018)
Converted amounts (≈) assume the structure as drawn. The source made the active and inactive calls. The calls are words filed in the database; no cut-off is given here.

Tests used:
[1] = Inhibition of CRAC in human Jurkat T cells assessed as increase in TG-stimulated intracellular calcium depletion measured every 8 secs by Ca2+ dye based fluorescence assay; assay type: cell-based
[2] = target: T1, Calcium release-activated calcium channel protein 1 (Homo sapiens, UniProt Q96D31); assay: Inhibition of […] Orai1-medited store operated calcium entry in human MDA-MB-231 cells at 30 uM pretreated for 15 mins followed by BAPTA addition by PBX dye based FLIPR assay relative to control; assay type: cell-based
How it was run: (§1)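 MDA-MB-231 cells seeded 2×10^3/well and used 3 days later. Loaded 1 h at 37 °C with 2 µM PBX calcium dye, 5% signal enhancer and 500 µM probenecid in PSS, pH 7.3. Compound pretreated 15 min at room temperature. Then 500 µM BAPTA, 10 µM CPA, and 0.5 mM CaCl2 700 s after CPA. Read-out: peak 2 height as % inhibition vs DMSO. 95% CI, n = 4.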
Target sequence in this assay (Q96D31 whole entry, looked up): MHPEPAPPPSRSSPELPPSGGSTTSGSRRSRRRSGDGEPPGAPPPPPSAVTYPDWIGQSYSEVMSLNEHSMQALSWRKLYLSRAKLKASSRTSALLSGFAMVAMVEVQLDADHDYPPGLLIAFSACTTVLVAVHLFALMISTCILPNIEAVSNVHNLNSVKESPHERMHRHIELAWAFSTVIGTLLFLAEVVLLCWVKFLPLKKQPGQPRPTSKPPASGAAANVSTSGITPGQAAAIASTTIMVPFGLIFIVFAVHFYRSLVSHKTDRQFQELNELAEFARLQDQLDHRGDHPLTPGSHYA

MDA-MB-231 = assay: Inhibition of endoplasmic reticulum calcium channel in human MDA-MB-231 cells assessed as reduction in endoplasmic reticulum intracellular calcium release at 100 uM pretreated for 15 mins followed by SERCA inhibitor CPA addition measured after 700 secs by PBX dye based FLIPR assay relative to control; assay type: cell-based
How it was run: (§2)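 Same MDA-MB-231 PBX-dye FLIPR protocol: 15 min compound pretreatment at room temperature, then BAPTA (500 µM) and CPA (10 µM) to deplete ER stores. Peak 1 height after CPA addition (ER Ca2+ release) expressed as % inhibition relative to the DMSO control. Excitation 470–495 nm, emission 515–575 nm.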

[3] = Lipophilicity, log P of the compound; assay type: physicochemical; settings: octanol/water
hERG (KCNH2) = hERG (KCNH2) (Homo sapiens, UniProt Q12809); assay: Inhibition of human ERG at 10 uM relative to control
[4] = target: Voltage-dependent L-type calcium channel subunit alpha-1C (Homo sapiens, UniProt Q13936); assay: Inhibition of Cav1.2 (unknown origin) up to 100 uM
Voltage-dependent L-type calcium channel subunit alpha-1C, sequence (Q13936 whole entry): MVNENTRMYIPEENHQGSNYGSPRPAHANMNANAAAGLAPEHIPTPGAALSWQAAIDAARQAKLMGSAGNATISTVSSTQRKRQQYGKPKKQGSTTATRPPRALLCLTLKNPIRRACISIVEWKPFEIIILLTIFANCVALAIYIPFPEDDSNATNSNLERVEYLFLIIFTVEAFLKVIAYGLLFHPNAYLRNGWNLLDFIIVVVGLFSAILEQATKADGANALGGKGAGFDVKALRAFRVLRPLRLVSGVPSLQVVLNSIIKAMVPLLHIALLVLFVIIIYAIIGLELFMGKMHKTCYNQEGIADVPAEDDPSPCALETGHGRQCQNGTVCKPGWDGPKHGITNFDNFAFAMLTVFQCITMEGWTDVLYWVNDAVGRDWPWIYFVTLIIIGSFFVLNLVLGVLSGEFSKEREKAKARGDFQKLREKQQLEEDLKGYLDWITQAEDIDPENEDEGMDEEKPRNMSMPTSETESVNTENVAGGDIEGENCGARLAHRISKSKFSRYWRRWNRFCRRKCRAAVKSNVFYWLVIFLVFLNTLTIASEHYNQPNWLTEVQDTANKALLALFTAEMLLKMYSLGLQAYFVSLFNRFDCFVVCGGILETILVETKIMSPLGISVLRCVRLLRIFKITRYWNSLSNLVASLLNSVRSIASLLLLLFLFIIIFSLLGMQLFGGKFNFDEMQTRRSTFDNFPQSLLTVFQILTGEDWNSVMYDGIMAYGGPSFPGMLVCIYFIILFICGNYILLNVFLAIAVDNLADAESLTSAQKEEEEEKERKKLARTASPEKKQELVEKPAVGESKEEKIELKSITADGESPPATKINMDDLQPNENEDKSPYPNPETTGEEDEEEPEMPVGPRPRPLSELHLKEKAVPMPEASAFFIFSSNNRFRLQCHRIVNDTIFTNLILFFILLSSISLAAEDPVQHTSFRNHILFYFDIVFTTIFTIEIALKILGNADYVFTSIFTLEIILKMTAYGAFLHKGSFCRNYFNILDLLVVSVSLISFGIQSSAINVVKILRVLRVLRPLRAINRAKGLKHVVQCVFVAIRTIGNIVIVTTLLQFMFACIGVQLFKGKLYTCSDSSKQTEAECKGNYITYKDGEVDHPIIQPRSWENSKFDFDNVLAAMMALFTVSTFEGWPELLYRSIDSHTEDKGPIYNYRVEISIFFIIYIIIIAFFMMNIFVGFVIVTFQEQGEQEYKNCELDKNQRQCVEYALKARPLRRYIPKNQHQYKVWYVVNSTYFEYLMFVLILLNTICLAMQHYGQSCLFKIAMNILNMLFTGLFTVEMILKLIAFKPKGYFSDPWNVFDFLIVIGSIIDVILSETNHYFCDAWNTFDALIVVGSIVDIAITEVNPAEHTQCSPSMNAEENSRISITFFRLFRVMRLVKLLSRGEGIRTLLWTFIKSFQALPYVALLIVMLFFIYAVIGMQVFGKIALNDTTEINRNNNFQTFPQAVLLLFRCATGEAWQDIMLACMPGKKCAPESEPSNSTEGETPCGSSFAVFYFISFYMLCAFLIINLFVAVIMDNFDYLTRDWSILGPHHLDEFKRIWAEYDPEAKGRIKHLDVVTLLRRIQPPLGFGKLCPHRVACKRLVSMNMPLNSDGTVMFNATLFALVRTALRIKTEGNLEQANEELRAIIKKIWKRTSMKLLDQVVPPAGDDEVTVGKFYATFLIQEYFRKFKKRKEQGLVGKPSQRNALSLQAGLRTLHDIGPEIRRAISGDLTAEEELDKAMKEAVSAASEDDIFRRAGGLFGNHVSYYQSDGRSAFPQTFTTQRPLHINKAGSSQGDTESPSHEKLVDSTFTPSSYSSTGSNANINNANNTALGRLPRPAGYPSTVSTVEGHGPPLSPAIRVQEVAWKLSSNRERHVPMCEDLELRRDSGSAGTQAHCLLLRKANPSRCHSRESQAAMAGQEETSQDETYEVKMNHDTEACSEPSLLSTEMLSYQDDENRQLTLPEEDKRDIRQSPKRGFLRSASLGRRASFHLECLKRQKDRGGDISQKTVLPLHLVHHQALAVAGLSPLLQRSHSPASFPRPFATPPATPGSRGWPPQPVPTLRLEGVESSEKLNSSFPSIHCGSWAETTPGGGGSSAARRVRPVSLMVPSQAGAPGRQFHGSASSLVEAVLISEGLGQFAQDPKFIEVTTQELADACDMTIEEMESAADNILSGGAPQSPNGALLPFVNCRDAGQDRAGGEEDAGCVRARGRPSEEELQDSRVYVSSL

[5] = target: Transient receptor potential cation channel subfamily M member 8 (Rattus norvegicus) (UniProt Q8R455); assay: Inhibition of rat TRPM8 expressed in HEK293 cells assessed as reduction in menthol-induced calcium flux up to 100 uM pretreated for 300 secs followed by menthol addition by calcium 4-dye based FLIPR assay; assay type: cell-based
Transient receptor potential cation channel subfamily M member 8 (Rattus norvegicus), sequence (Q8R455 whole entry, looked up): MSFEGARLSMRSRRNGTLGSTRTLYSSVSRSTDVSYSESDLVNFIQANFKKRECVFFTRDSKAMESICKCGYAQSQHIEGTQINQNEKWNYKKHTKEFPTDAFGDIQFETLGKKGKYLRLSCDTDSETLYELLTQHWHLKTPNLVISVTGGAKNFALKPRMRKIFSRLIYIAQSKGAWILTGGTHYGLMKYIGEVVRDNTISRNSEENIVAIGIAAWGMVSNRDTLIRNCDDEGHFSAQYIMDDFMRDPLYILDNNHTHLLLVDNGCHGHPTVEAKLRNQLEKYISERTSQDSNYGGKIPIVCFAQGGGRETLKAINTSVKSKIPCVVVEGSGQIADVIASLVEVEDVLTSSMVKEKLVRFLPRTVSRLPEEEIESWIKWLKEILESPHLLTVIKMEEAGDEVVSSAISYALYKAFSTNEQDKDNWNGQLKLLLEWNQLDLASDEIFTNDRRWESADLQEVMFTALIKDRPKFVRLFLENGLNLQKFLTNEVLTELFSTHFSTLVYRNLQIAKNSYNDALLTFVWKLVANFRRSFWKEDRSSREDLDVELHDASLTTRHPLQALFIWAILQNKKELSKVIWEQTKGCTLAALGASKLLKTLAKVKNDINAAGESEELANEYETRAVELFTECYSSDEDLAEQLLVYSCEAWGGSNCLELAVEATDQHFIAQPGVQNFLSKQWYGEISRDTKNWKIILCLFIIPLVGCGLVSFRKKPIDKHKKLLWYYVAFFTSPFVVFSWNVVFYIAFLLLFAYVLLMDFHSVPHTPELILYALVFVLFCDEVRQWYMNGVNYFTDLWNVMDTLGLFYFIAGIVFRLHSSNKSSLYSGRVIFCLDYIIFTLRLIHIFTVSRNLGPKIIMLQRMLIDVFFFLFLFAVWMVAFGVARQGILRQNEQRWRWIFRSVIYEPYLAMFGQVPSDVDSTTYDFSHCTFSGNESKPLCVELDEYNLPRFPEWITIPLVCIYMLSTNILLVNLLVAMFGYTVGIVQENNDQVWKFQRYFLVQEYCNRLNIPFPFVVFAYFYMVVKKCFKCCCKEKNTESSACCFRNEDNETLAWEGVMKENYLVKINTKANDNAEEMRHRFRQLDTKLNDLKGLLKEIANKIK
How it was run: (§3)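 HEK293 cells transfected with rat TRPV1 or rat TRPM8 plasmid using Lipofectamine 2000, plated at 10,000/well and assayed 48 h after transfection. Calcium 4 dye loaded 30 min at 37 °C in PSS with 1.8 mM CaCl2. Compound added 300 s before agonist: capsaicin 100 nM for TRPV1, menthol 100 µM for TRPM8. Fluorescence read on FLIPR.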

[6] = target: T1, Calcium release-activated calcium channel protein 1; assay: Inhibition of […] Orai1-medited store operated calcium entry in human MDA-MB-231 cells at 100 uM pretreated for 15 mins followed by BAPTA addition by PBX dye based FLIPR assay relative to control; assay type: cell-based; how it was run: as §1
Target sequence in this assay (Q96D31 whole entry, looked up): as the sequence (Q96D31 whole entry, looked up) above

[7] = Solubility of the compound in alpha minimum essential medium; assay type: physicochemical
[8] = target: Voltage-dependent N-type calcium channel subunit alpha-1B (Homo sapiens) (UniProt Q00975); assay: Inhibition of Cav2.2 in human SH-SY5Y cells assessed as reduction in KCl/CaCl2-induced calcium flux up to 100 uM pretreated for 300 secs followed by KCl/CaCl2 addition measured in presence of nifedipine by calcium 4-dye based FLIPR assay; assay type: cell-based
How it was run: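 SH-SY5Y cells plated at 50,000/well and used 48 h later. Loaded 30 min at 37 °C/5% CO2 with Calcium 4 dye in PSS containing 1.8 mM CaCl2. Nifedipine 10 µM present. Compound added 300 s before stimulation with KCl (90 mM)/CaCl2 (5 mM). Calcium flux read on FLIPR.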

[9] = target: T1, Calcium release-activated calcium channel protein 1; assay: Inhibition of […] Orai1-medited store operated calcium entry in human MDA-MB-231 cells at 10 uM pretreated for 15 mins followed by BAPTA addition by PBX dye based FLIPR assay relative to control; assay type: cell-based; how it was run: as §1
Target sequence in this assay (Q96D31 whole entry, looked up): as above

[10] = target: Voltage-dependent L-type calcium channel subunit alpha-1D (Homo sapiens) (UniProt Q01668); assay: Inhibition of Cav1.3 (unknown origin) up to 100 uM
[11] = Half life in human liver microsomes; assay type: ADME, microsome
[12] = target: Transient receptor potential cation channel subfamily V member 1 (Rattus norvegicus) (UniProt O35433); assay: Inhibition of rat TRPV1 expressed in HEK293 cells assessed as reduction in capsaicin-induced calcium flux up to 100 uM pretreated for 300 secs followed by capsaicin addition by calcium 4-dye based FLIPR assay; assay type: cell-based; how it was run: as §3
Transient receptor potential cation channel subfamily V member 1 (Rattus norvegicus), sequence (O35433 whole entry): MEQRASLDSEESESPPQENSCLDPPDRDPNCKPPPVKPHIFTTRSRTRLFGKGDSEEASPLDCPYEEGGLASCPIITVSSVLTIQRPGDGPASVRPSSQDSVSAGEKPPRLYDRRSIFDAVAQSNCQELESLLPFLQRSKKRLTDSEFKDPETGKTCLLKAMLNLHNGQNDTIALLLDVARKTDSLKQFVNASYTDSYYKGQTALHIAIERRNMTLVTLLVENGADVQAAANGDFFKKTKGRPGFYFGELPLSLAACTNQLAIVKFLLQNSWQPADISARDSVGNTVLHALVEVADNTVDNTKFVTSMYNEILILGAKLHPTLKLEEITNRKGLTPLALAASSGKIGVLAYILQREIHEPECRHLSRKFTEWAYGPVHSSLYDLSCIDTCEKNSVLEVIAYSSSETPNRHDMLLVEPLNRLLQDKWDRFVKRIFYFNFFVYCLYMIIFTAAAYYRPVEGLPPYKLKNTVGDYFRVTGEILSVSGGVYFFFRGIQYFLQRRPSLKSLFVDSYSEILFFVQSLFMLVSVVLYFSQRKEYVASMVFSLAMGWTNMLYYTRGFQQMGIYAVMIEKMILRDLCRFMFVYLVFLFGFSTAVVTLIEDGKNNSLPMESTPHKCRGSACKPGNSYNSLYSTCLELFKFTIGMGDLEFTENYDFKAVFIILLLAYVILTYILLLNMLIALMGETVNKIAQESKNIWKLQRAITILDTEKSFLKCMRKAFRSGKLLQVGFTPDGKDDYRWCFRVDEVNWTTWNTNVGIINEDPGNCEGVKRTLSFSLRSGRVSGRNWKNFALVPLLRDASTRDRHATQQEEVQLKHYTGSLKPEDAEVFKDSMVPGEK

[13] = Stability of the compound in M1/M0 H2O; assay type: ADME
[14] = Half life in mouse liver microsomes; assay type: ADME, microsome
[15] = target: T1, Calcium release-activated calcium channel protein 1; assay: Inhibition of […] Orai1-medited store operated calcium entry in human MDA-MB-231 cells pretreated for 15 mins followed by BAPTA addition by PBX dye based FLIPR assay; assay type: cell-based; how it was run: as §1
Target sequence in this assay (Q96D31 whole entry): as the sequence (Q96D31 whole entry, looked up) above

[16] = Inhibition of endoplasmic reticulum calcium channel in human MDA-MB-231 cells assessed as reduction in endoplasmic reticulum intracellular calcium release pretreated for 15 mins followed by SERCA inhibitor CPA addition measured after 700 secs by PBX dye based FLIPR assay; assay type: cell-based; how it was run: as §2
[17] = target: T1, Calcium release-activated calcium channel protein 1; assay: Inhibition of […] Orai1-medited store operated calcium entry in human MDA-MB-231 cells at 300 uM pretreated for 15 mins followed by BAPTA addition by PBX dye based FLIPR assay relative to control; assay type: cell-based; how it was run: as §1
Target sequence in this assay (Q96D31 whole entry, looked up): as above

[18] = Inhibition of […] in thapsigargin-stimulated human Jurkat T cells assessed as blockade of intracellular calcium flux by fluo-4-AM dye based FLIPR assay; assay type: cell-based
[19] = Inhibition of CRAC in rat RBL2H3 cells assessed blockade of IP3-induced calcium flux pretreated for 30 to 60 mins followed by IP3 addition by Qpatch analysis; assay type: cell-based; settings: RBL-2H3

Cc1nnsc1C(=O)Nc1ccc(-n2nc(C(F)(F)F)cc2C(F)(F)F)cc1
IC50 [1]: 0.01 µM

Cc1ccccc1C1=NN(C(=O)Cc2ccccc2)C(O)(C(F)(F)F)C1 (stereo unspecified)
inhibition [2]: 50% | inhibition (MDA-MB-231): < 10%

COc1cccc(C2(O)CC(C(F)(F)F)=NN2C(=O)Cc2ccccc2)c1 (stereo unspecified)
logP [3]: 4.4 | inhibition at 10 µM (hERG (KCNH2)): 9.1% | inhibition (INH) [4]: Not Active | inhibition [5]: inactive | inhibition [6]: 37% | solubility [7]: 16.8 µg/mL (≈ 44.4 µM) | inhibition [8]: inactive | inhibition (MDA-MB-231): inactive | inhibition [9]: 11% | inhibition [10]: inactive | half-life [11]: 8.2 min | inhibition [12]: inactive | Stability [13]: 93.2% | half-life [14]: 3.3 min

O=C(Cc1ccccc1)N1N=C(C(F)(F)F)CC1(O)c1ccccc1C(F)(F)F (stereo unspecified)
IC50 [15]: 49 µM | IC50 [16]: 80 µM

COc1cccc(C2=NN(C(=O)Cc3ccccc3)C(O)(C(F)(F)F)C2)c1 (stereo unspecified)
inhibition [6]: 36 to 37% | inhibition (MDA-MB-231): < 10% | inhibition [9]: 14%

Cc1ccccc1C1(O)CC(C(F)(F)F)=NN1C(=O)c1ccccc1 (stereo unspecified)
inhibition (MDA-MB-231): < 10% | inhibition [9]: 20%

O=C(Cc1ccccc1)N1N=C(c2cccc(NC(=O)C(F)(F)F)c2)CC1(O)C(F)(F)F (stereo unspecified)
inhibition [2]: 60% | inhibition (MDA-MB-231): < 10%

O=C(Cc1ccccc1)N1N=C(c2ccncc2)CC1(O)C(F)(F)F (stereo unspecified)
inhibition [17]: 50% | inhibition [6]: < 10% | inhibition (MDA-MB-231): < 10%

O=C(Cc1ccccc1)N1N=C(c2ccc3c(c2)CCCC3)CC1(O)C(F)(F)F (stereo unspecified)
IC50 [15]: 89 µM | inhibition [6]: 50% | inhibition (MDA-MB-231): < 10%

COc1ccc(OC)c(-c2ccc(NC(=O)c3ccncc3F)cc2)c1
IC50 [18]: 1.4 µM

CS(=O)(=O)Nc1cccc(C2=NN(C(=O)Cc3ccccc3)C(O)(C(F)(F)F)C2)c1 (stereo unspecified)
inhibition [2]: 20% | inhibition (MDA-MB-231): < 10%

O=C(Cc1ccccc1)N1N=C(c2cccc(F)c2)CC1(O)C(F)(F)F (stereo unspecified)
inhibition [2]: 60% | inhibition (MDA-MB-231): < 10%

O=C(Cc1ccccc1)N1N=C(c2ccc(N3CCOCC3)cc2)CC1(O)C(F)(F)F (stereo unspecified)
inhibition [17]: 50% | inhibition [6]: < 10% | inhibition (MDA-MB-231): < 10%

CC1=C(c2cnc(NC(=O)c3c(F)cccc3F)cn2)CN(c2ncc(C)s2)CC1
IC50 [19]: 0.4 µM
